Data as given in publication PMC10784704 (The Journal of Biological Chemistry, 2023).

Target: T1, neutrophil elastase (NE) (Homo sapiens, UniProt P08246)
T1 sequence (P08246 30-267): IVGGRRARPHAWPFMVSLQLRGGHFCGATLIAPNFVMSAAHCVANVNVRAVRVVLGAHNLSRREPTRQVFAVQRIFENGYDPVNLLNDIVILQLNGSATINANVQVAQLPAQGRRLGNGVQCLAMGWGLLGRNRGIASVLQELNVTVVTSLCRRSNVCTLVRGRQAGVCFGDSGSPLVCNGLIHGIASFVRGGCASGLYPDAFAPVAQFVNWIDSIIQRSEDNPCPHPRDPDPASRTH
Assay: Longitudinal NE digestion of rCBG and asialo-rCBG
Type: in vitro ADME
Details: rCBG/NE 25:1 (w/w), on ice, 480 s incubation period; trypsin digest, LC-MS/MS
Summary of the method: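 Recombinant CBG, native or desialylated with neuraminidase A (40 U, overnight, 37 °C), digested with NE at 25:1 (w/w) on ice for 15, 30, 60, 120, 240 and 480 s. Stopped with 1 mM PMSF (8 min, ice), reduced with DTT, alkylated with IAA, and trypsin-digested at 20:1 (w/w) overnight at 37 °C. LC-MS/MS tracked intact and cleaved RCL peptides (unoccupied, sialo- and asialo-O-glycosylated). Mean + SD, n = 3.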

Molecule | Effect of Thr345 O-glycans on NE proteolysis reaction
rCBG: Polyhistidine-tagged recombinant human CBG expressed in HEK293 cells (Sino Biological) (protein, UniProt P08185 23-405, looked up, polyhistidine tag) Corticosteroid-binding …: MDPNAAYVNMSNHHRGLASANVDFAFSLYKHLVALSPKKNIFISPVSISMALAMLSLGTCGHTRAQLLQGLGFNLTERSETEIHQGFQHLHQLFAKSDTSLEMTMGNALFLDGSLELLESFSADIKHYYESEVLAMNFQDWATASRQINSYVKNKTQGKIVDLFSGLDSPAILVLVNYIFFKGTWTQPFDLASTREENFYVDETTVVKVPMMLQSSTISYLHDSELPCQLVQMNYVGNGTVFFILPDKGKMNTVIAALSRDTINRWSAGLTSSQVDLYIPKVTISGVYDLGDVLEEMGIADLFTNQANFSRITQDAQLKSSKVVHKAVLQLNEEGVDTAGSTGVTLNLTSKPIILRFNQPFIIMIFDHFTWSSLFLARVMNPV | strongly inhibit
asialo-rCBG: sialic acid-deficient glycoform of rCBG generated through exhaustive sialidase (neuraminidase A) treatment (protein, UniProt P08185 23-405, looked up, His tag; desialylated by neuraminidase) Corticosteroid-binding …: MDPNAAYVNMSNHHRGLASANVDFAFSLYKHLVALSPKKNIFISPVSISMALAMLSLGTCGHTRAQLLQGLGFNLTERSETEIHQGFQHLHQLFAKSDTSLEMTMGNALFLDGSLELLESFSADIKHYYESEVLAMNFQDWATASRQINSYVKNKTQGKIVDLFSGLDSPAILVLVNYIFFKGTWTQPFDLASTREENFYVDETTVVKVPMMLQSSTISYLHDSELPCQLVQMNYVGNGTVFFILPDKGKMNTVIAALSRDTINRWSAGLTSSQVDLYIPKVTISGVYDLGDVLEEMGIADLFTNQANFSRITQDAQLKSSKVVHKAVLQLNEEGVDTAGSTGVTLNLTSKPIILRFNQPFIIMIFDHFTWSSLFLARVMNPV | strongly inhibit
